The species entered for test [1] is Homo sapiens. Put plainly: Cytotoxic concentration that produces 50% growth inhibition of human skin fibroblast in VPR assay. Type of test: functional.
The species named for test [2] is Homo sapiens. Put plainly: Inhibitory concentration required to reduce HSV-2 induced cytopathogenic effect in human skin fibroblast. In kind it is functional, organism-based. A general note: Damage to the host cells serves as the signal in cytopathic effect assays.
Test [3] concerns HFF. Description: Inhibitory concentration for HSV-1 plaque reduction (VPR) by 50% in HFF cells. In kind it is functional, cell-based. As to conditions: Homo sapiens.
Test [4] deals with HFF. Put plainly: Cytotoxic concentration for 50% inhibition of cell growth of HSV-2 infected HFF cells determined by CPE assay. The settings on record: Homo sapiens. Type of test: functional.
Test [5] in a line: Inhibition constant against HSV-1 TK. Type of test: functional, herpes simplex virus.
Test [6] deals with HFF. Put plainly: Cytotoxic concentration for 50% inhibition of cell growth of HSV-2 infected HFF cells determined by VPR assay. In kind it is functional. As to conditions: Homo sapiens. Put shortly:
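Run in virus-infected HFF cells within the plaque reduction assay set-up. […] The value was converted from μg/mL to μM.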

Test [7] deals with HFF. Description: Inhibitory concentration for HSV-2 plaque reduction (VPR) by 50% in HFF cells. Type of test: functional, cell-based. The settings on record: Homo sapiens.
For test [8], the species on record is Homo sapiens. Put plainly: Inhibitory concentration required to reduce HSV-2 induced virus plaque reduction (VPR) in human skin fibroblast. In kind it is functional, organism-based.
For test [9], the system named is Human alphaherpesvirus 1. Description: Inhibitory concentration required to reduce HSV-1 induced cytopathogenic effect (CPE) by 50 % in HFF cells. The settings on record: Human alphaherpesvirus 1, HFF. Type of test: functional, organism-based, herpes simplex virus.
For test [10], the species on record is Homo sapiens. Description: Inhibitory concentration required to reduce HSV-1 induced virus plaque reduction (VPR) in human skin fibroblast. In kind it is functional, organism-based.
Test [11] is filed under the species Homo sapiens. Description: Cytotoxic concentration that produces 50% growth inhibition of human skin fibroblast infected with HSV-1. In kind it is functional.
Test [12] is filed under the species Homo sapiens. Put plainly: (§1) Inhibitory concentration required to reduce HSV-1 induced cytopathogenic effect (CPE) in human skin fibroblast. Type of test: functional, organism-based.
The next test concerns Human alphaherpesvirus 2. Put plainly: Inhibitory concentration required to reduce HSV-2 induced cytopathogenic effect (CPE) by 50 % in HFF cells. Type of test: functional, organism-based. The settings on record: Human alphaherpesvirus 2, HFF.
The subject of test [13] is HFF. Put plainly: Cytotoxic concentration for 50% inhibition of cell growth of HSV-1 infected HFF cells determined by VPR assay. Type of test: functional. As to conditions: Homo sapiens.
Test [14] has as its system HFF. Description: Cytotoxic concentration for 50% inhibition of cell growth of HSV-1 infected HFF cells determined by CPE assay. Type of test: functional. As to conditions: Homo sapiens.
A short description of test [15]: Inhibitory activity against HSV-1-TK transfected osteosarcoma cells. Type of test: functional. The method, boiled down:
(§2)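 Osteosarcoma lines (143B-TK⁻ with 0.1 mg/mL 5-BrdU selection; MG-63-hTK1; 143B-TK⁺-HSV1-WT with HAT) grown in MEM/10% FCS. Seeded at 2 × 10³ (143B lines) or 1.5 × 10³ (MG-63) cells/well, exposed to five concentrations over 0.5–500 μM for 4.5 days at 37 °C/5% CO₂. XTT added for 9 h, A450 (ref 750 nm) read against untreated wells. Three independent series in triplicate.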

The target of test [16] is T1, Thymidine kinase, cytosolic (Homo sapiens) (UniProt P04183).
T1 sequence (whole entry): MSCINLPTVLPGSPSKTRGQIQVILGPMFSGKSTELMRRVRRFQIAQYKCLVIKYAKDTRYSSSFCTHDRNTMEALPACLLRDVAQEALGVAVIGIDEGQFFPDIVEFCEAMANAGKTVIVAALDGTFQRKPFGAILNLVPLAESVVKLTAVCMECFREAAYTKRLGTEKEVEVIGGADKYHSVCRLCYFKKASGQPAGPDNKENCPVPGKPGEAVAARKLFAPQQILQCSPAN
The settings on record: herpes simplex virus.

The nature of test [17]: Cytotoxic concentration against HSV-1 TK- transfected osteosarcoma cells. In kind it is functional. As to conditions: Human alphaherpesvirus 1. Put shortly: as §2
The nature of test [18]: Cytotoxic concentration against HSV-1 TK-transfected osteosarcoma cells. In kind it is functional. The settings on record: Human alphaherpesvirus 1. The method, boiled down:
as §2

Test [19] is described as follows: Cytotoxic concentration against non transfected osteosarcoma cells non transfected (MG-63-hTK1). In kind it is functional. Put shortly: as §2
Test [20] concerns Human alphaherpesvirus 3. Description: Minimum cytotoxic concentration that causes alterations of VZV infected Osteosarcoma cell morphology. In kind it is functional.
For test [21], the system named is Human alphaherpesvirus 3. Description: Antiviral activity against OKA strain of thymidine kinase positive(TK+) Varicella-Zoster Virus (VZV). Type of test: functional, organism-based.
Test [22] has as its system Human alphaherpesvirus 3. Put plainly: Effective concentration against TK+ Varicella-Zoster Virus (VZV) OKA strain. Type of test: functional, organism-based.
The test system of test [23] is Human alphaherpesvirus 3. Description: Cytotoxic concentration that causes growth inhibition of VZV infected Osteosarcoma cells. In kind it is functional.
The subject of test [24] is Human alphaherpesvirus 3. Put plainly: Antiviral activity against YS/R strain of thymidine kinase negative(TK-) Varicella-Zoster Virus (VZV). Type of test: functional, organism-based.
For test [25], the system named is Human alphaherpesvirus 3. Put plainly: Antiviral activity against 07/1 strain of thymidine kinase negative (TK-) Varicella-Zoster Virus (VZV). Type of test: functional, organism-based.
A short description of test [26]: Minimum cytotoxic concentration that causes microscopically detectable alterations of cell morphology. In kind it is functional.
Test [27] deals with Human alphaherpesvirus 3. Put plainly: Antiviral activity against YS strain of thymidine kinase positive(TK+) Varicella-Zoster Virus (VZV). In kind it is functional, organism-based.
The subject of test [28] is Human alphaherpesvirus 3. Put plainly: Effective concentration against TK- Varicella-Zoster Virus (VZV) 07/1 strain. Type of test: functional, organism-based.
Test [29] has as its system Human alphaherpesvirus 3. Description: Effective concentration against TK+ Varicella-Zoster Virus (VZV)YS strain. In kind it is functional, organism-based.
Test [30] in a line: Cytotoxic concentration that produces 50% inhibition of cell growth. Type of test: functional.
The test system of test [31] is Human alphaherpesvirus 3. Put plainly: Effective concentration against TK- Varicella-Zoster Virus (VZV) YS/R strain. Type of test: functional, organism-based.
The subject of test [32] is Human alphaherpesvirus 1. The test is described as §1. In kind it is functional, organism-based, herpes simplex virus.
For test [33], the system named is HFF. Description: Concentration for HSV-1 plaque reduction (VPR) by 50% in HFF cells. In kind it is functional, cell-based. The settings on record: Homo sapiens.
The test system of test [34] is HFF. Description: Concentration for HSV-2 plaque reduction (VPR) by 50% in HFF cells. In kind it is functional, cell-based. As to conditions: Homo sapiens.

SMILES strings stand for the structures.

By CC50 is commonly meant the concentration that lowers cell viability or growth by half. Read a high CC50 as lower toxicity to the cells. The EC50 is the midpoint of the concentration-response curve. Low readings indicate a more potent agent, high ones a less potent agent. By Ki is commonly meant a measure of affinity in units of concentration, obtained from inhibition or displacement. Low readings indicate tighter binding, high ones weaker binding. Turning to `Cc1cn([C@H]2C[C@H](O)[C@]3(CO)C[C@H]23)c(=O)[nH]c1=O` [(NORTH)-METHANOCARBATHYMIDINE], the CC50 in the test filed under Homo sapiens [1] is greater than 79000 nM; in the test on HFF [4], greater than 396000 nM; in the test on HFF [6], greater than 79000 nM; in the test filed under Homo sapiens [11] it was greater than 396000 nM; in the test on HFF [13] it was greater than 79000 nM; in the test on HFF [14], greater than 396000 nM. Also, the concentration giving a half-maximal response (EC50) in the test listed under Homo sapiens [2] was found to be 350 nM; in the test on HFF [3] it was 40 nM; in the test on HFF [7], 470 nM; in the test filed under Homo sapiens [8], 470 nM; in the test on Human alphaherpesvirus 1 [9], 120 nM; in the test filed under Homo sapiens [10], 40 nM. Further, the EC50 in the test listed under Homo sapiens [12] was determined as 120 nM; in the test on Human alphaherpesvirus 2, 350 nM. Moreover, in test [5], affinity was put at a Ki of 16100 nM.

Consider `Nc1nc2c(ncn2COC(CO)CO)c(=O)[nH]1` [GANCICLOVIR], for which the half-maximal cytotoxic concentration (CC50) was 75000 nM in test [15], 200000 nM in test [17], 75000 nM in test [18] and 300000 nM in test [19]. For the same compound, the k cat in test [16] is 0.1 s⁻¹.

In the case of `O=c1[nH]c(=O)n([C@H]2C[C@H](O)[C@@H](CO)O2)cc1/C=C/Br` [BRIVUDINE], the MCC (in the test on Human alphaherpesvirus 3 [20]; in test [26]) was greater than 150 µM throughout. For the same compound, the EC50 in the test on Human alphaherpesvirus 3 [21] is 5 nM; in the test with Human alphaherpesvirus 3 [22], 5 nM; in the test on Human alphaherpesvirus 3 [24] it was greater than 150000 nM; in the test on Human alphaherpesvirus 3 [25], greater than 150000 nM; in the test with Human alphaherpesvirus 3 [27], 8 nM; in the test with Human alphaherpesvirus 3 [28], greater than 150000 nM. The figures for the EC50 in the test with Human alphaherpesvirus 3 [29] and with Human alphaherpesvirus 3 [31] were 8 nM and greater than 150000 nM, respectively. The CC50 (in the test on Human alphaherpesvirus 3 [23]; in [30]) was greater than 400000 nM each time.

Regarding `Nc1nc2c(ncn2COCCO)c(=O)[nH]1` [ACYCLOVIR], the EC50 with Human alphaherpesvirus 1 [32] stood at 2220 nM; in the test filed under Homo sapiens [2], 10200 nM; in the test with HFF [33], 1100 nM; in the test filed under Homo sapiens [8] it was 1680 nM; in the test with Human alphaherpesvirus 1 [9] it was 2220 nM; in the test filed under Homo sapiens [10], 1100 nM. Further, the figures for the EC50 in the test with Human alphaherpesvirus 2 and in the test on HFF [34] were 10200 nM and 1680 nM, respectively.

(Values after ChEMBL document CHEMBL1144911, “Synthesis and biological evaluation of 5-substituted derivatives of the potent antiherpes agent (north)-methanocarbathymine” (J Med Chem, 2003).)
